In ChEMBL document CHEMBL1157245, “Bromophenols coupled with methyl gamma-ureidobutyrate and bromophenol sulfates from the red alga Rhodomela confervoides” (J Nat Prod, 2006):

What was measured:
Assay type in all cases: functional, cell-based
A549 = assay: Cytotoxicity against human A549 cells after 96 hrs by MTT assay; conditions: A549, 96 h
Procedure, shortened: (§1)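 Cell lines from ATCC, grown in RPMI 1640 with 10% FBS plus penicillin/streptomycin at 37 °C, 5% CO2. Seeded at 1200 cells/well; compounds added 24 h later at five concentrations from DMSO stocks (final DMSO 0.1%), triplicate wells.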

A2780 = assay: Cytotoxicity against human A2780 cells after 96 hrs by MTT assay; conditions: A2780, 96 h; procedure, shortened: as §1
BGC-823 = assay: Cytotoxicity against human BGC823 cells after 96 hrs by MTT assay; conditions: BGC-823, 96 h; procedure, shortened: as §1
HCT-8 = assay: Cytotoxicity against human HCT8 cells after 96 hrs by MTT assay; conditions: HCT-8, 96 h; procedure, shortened: as §1
Bel-7402 = assay: Cytotoxicity against human BEL-7402 cells after 96 hrs by MTT assay; conditions: Bel-7402, 96 h; procedure, shortened: as §1

Compound `COC(=O)CCCNC(=O)N(Cc1cc(O)c(O)c(Br)c1Br)Cc1cc(O)c(O)c(Br)c1Cc1cc(O)c(O)c(Br)c1Br` has an IC50 (A549) greater than 10 mg/L, an IC50 (A2780) greater than 10 mg/L and an IC50 (BGC-823) greater than 10 mg/L. For the same compound, the IC50 (HCT-8) was greater than 10 mg/L and the IC50 (Bel-7402) was greater than 10 mg/L.
With `COC(=O)CCCNC(=O)NCc1cc(O)c(O)c(Br)c1Br` the IC50 (A549) was greater than 10 mg/L, the IC50 (A2780) was greater than 10 mg/L and the IC50 (BGC-823) was greater than 10 mg/L. The IC50 (HCT-8) was greater than 10 mg/L and the IC50 (Bel-7402) was greater than 10 mg/L.
`O=S(=O)(O)OCCc1cc(O)c(O)c(Br)c1Cc1cc(O)c(O)c(Br)c1Br` was tested, and the IC50 (A549) was 14.5 µM, the IC50 (A2780) was greater than 16.9 µM and the IC50 (BGC-823) was 15.1 µM. It also gave an IC50 (HCT-8) of 12.1 µM and an IC50 (Bel-7402) of 13.5 µM.
Compound `COC(=O)CCCNC(=O)NCc1cc(O)c(O)c(Br)c1Cc1cc(O)c(O)c(Br)c1Br` has an IC50 (A549) greater than 10 mg/L, an IC50 (A2780) greater than 10 mg/L and an IC50 (BGC-823) greater than 10 mg/L. For the same compound, the IC50 (HCT-8) was greater than 10 mg/L and the IC50 (Bel-7402) was greater than 10 mg/L.
`O=S(=O)(O)OCCc1cc(O)c(O)c(Br)c1` was tested, and the IC50 (A549) was 18.5 µM, the IC50 (A2780) was 20.8 µM and the IC50 (BGC-823) was 19.1 µM. It also gave an IC50 (HCT-8) of 18.8 µM and an IC50 (Bel-7402) of 20.4 µM.
`O=S(=O)(O)OCCc1cc(O)c(O)c(Br)c1Br` showed an IC50 (A549) of 14.7 µM, an IC50 (A2780) of 9.4 µM and an IC50 (BGC-823) of 14 µM. The IC50 (HCT-8) was 14.6 µM and the IC50 (Bel-7402) was 14.8 µM.
`OCCc1cc(O)c(O)c(Br)c1Br` gave an IC50 (A549) of 19.7 µM, an IC50 (A2780) of 19.9 µM and an IC50 (BGC-823) of 20.2 µM. It also gave an IC50 (HCT-8) of 15.4 µM and an IC50 (Bel-7402) of 19.4 µM.
Work on `COC(=O)CCCN(Cc1cc(O)c(O)c(Br)c1Br)C(=O)NCc1cc(O)c(O)c(Br)c1Br` yielded an IC50 (A549) greater than 10 mg/L, an IC50 (A2780) greater than 10 mg/L and an IC50 (BGC-823) greater than 10 mg/L. For the same compound, the IC50 (HCT-8) was greater than 10 mg/L and the IC50 (Bel-7402) was greater than 10 mg/L.
With `O=c1[nH]cc(F)c(=O)[nH]1` [FLUOROURACIL] the IC50 (A549) was 1.4 µM, the IC50 (A2780) was 5 µM and the IC50 (BGC-823) was 5.4 µM. It also gave an IC50 (HCT-8) of 4.2 µM and an IC50 (Bel-7402) of 4.2 µM.
